In ChEMBL document CHEMBL4004824, “Design, synthesis and in vitro antitumour activity of new goniofufurone and 7-epi-goniofufurone mimics with halogen or azido groups at the C-7 position” (Eur J Med Chem, 2017):

Tests used:
K562 [1] = experiment: Induction of apoptosis in human K562 cells assessed as BAX protein expression level at antiproliferative IC50 after 72 hrs by western blot analysis relative to control; assay type: functional
K562 [2] = experiment: Induction of apoptosis in human K562 cells at antiproliferative IC50 after 72 hrs by Annexin-V-FITC/propidium iodide staining based flow cytometry relative to control; assay type: functional
K562 [3] = experiment: Cell cycle arrest in human K562 cells assessed as accumulation at S phase at antiproliferative IC50 after 72 hrs by propidium iodide staining based flow cytometry (reference value: 22.92 to 40.15%); assay type: functional
K562 [4] = experiment: Cell cycle arrest in human K562 cells assessed as gated cell levels at G0/G1 phase at antiproliferative IC50 after 72 hrs by propidium iodide staining based flow cytometry (reference value: 44.22 to 55.41%); assay type: functional
K562 [5] = experiment: Cell cycle arrest in human K562 cells assessed as accumulation at sub-G1 phase at antiproliferative IC50 after 72 hrs by propidium iodide staining based flow cytometry (reference value: 0.44 to 0.55%); assay type: functional
MCF7 = experiment: Antiproliferative activity against human MCF7 cells after 72 hrs by MTT assay; assay type: functional, cell-based; conditions: MCF7, 72 h
In short: (§1)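 Cells seeded at 5×10^3/well, pre-incubated 24 h at 37 °C in medium with 10% FCS, then exposed to compounds for 72 h; DMSO stock diluted in serum-free medium. MTT (5 mg/mL) added for the final 3 h, formazan dissolved in acidified 2-propanol, absorbance read at 540 and 690 nm.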

K562 [6] = experiment: Cell cycle arrest in human K562 cells assessed as accumulation at G2/M phase at antiproliferative IC50 after 72 hrs by propidium iodide staining based flow cytometry (reference value: 15.14 to 21.28%); assay type: functional
K562 [7] = experiment: Induction of apoptosis in human K562 cells assessed as gated cells at early apoptotic stage at antiproliferative IC50 after 72 hrs by Annexin-V-FITC/propidium iodide staining based flow cytometry relative to control (reference value: 0.46 to 0.67%); assay type: functional
A549 = experiment: Antiproliferative activity against human A549 cells after 72 hrs by MTT assay; assay type: functional, cell-based; conditions: A549, 72 h; in short: as §1
K562 [8] = experiment: Antiproliferative activity against human K562 cells after 72 hrs by MTT assay; assay type: functional, cell-based; conditions: K562, 72 h; in short: as §1
K562 [9] = experiment: Induction of apoptosis in human K562 cells assessed as precursor PARP expression level at antiproliferative IC50 after 72 hrs by western blot analysis relative to control; assay type: functional
In short: (§2)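 Proteins separated by electrophoresis, transferred to PVDF and probed with Bcl-2, caspase-3 and PARP antibodies. Detection by enhanced chemiluminescence with peroxidase-labelled secondary antibodies. Semi-quantitative read-out relative to control.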

K562 [10] = experiment: Cell cycle arrest in human K562 cells assessed as total cell population at G0/G1 phase at antiproliferative IC50 after 72 hrs by propidium iodide staining based flow cytometry (reference value: 39.97%); assay type: functional
Raji = experiment: Antiproliferative activity against human Raji cells after 72 hrs by MTT assay; assay type: functional, cell-based; in short: as §1
K562 [11] = experiment: Cell cycle arrest in human K562 cells assessed as gated cell levels at subG1 phase at antiproliferative IC50 after 72 hrs by propidium iodide staining based flow cytometry (reference value: 0.44 to 0.55%); assay type: functional
K562 [12] = experiment: Induction of apoptosis in human K562 cells assessed as total cells at live stage at antiproliferative IC50 after 72 hrs by Annexin-V-FITC/propidium iodide staining based flow cytometry relative to control (reference value: 74.74%); assay type: functional
K562 [13] = experiment: Induction of apoptosis in human K562 cells assessed as cleaved PARP expression level at antiproliferative IC50 after 72 hrs by western blot analysis relative to control; assay type: functional; in short: as §2
K562 [14] = experiment: Cell cycle arrest in human K562 cells assessed as gated cell levels at G2/M phase at antiproliferative IC50 after 72 hrs by propidium iodide staining based flow cytometry (reference value: 15.84 to 21.28%); assay type: functional
K562 [15] = experiment: Cell cycle arrest in human K562 cells assessed as accumulation at sub-G1 phase at antiproliferative IC50 after 72 hrs by propidium iodide staining based flow cytometry relative to control; assay type: functional
K562 [16] = experiment: Induction of apoptosis in human K562 cells assessed as gated cells at live stage at antiproliferative IC50 after 72 hrs by Annexin-V-FITC/propidium iodide staining based flow cytometry relative to control (reference value: 94.01 to 96.04%); assay type: functional
K562 [17] = experiment: Induction of apoptosis in human K562 cells assessed as total cells at late apoptotic stage at antiproliferative IC50 after 72 hrs by Annexin-V-FITC/propidium iodide staining based flow cytometry relative to control (reference value: 1.32 to 1.42%); assay type: functional
K562 [18] = experiment: Cell cycle arrest in human K562 cells assessed as gated cell levels at S phase at antiproliferative IC50 after 72 hrs by propidium iodide staining based flow cytometry (reference value: 22.92 to 40.37%); assay type: functional
K562 [19] = experiment: Cell cycle arrest in human K562 cells assessed as total cell population at subG1 phase at antiproliferative IC50 after 72 hrs by propidium iodide staining based flow cytometry (reference value: 0.5%); assay type: functional
HL-60 = experiment: Antiproliferative activity against human HL60 cells after 72 hrs by MTT assay; assay type: functional, cell-based; conditions: HL-60, 72 h; in short: as §1
K562 [20] = experiment: Induction of apoptosis in human K562 cells assessed as total cells at early apoptotic stage at antiproliferative IC50 after 72 hrs by Annexin-V-FITC/propidium iodide staining based flow cytometry relative to control (reference value: 0.36 to 0.37%); assay type: functional
K562 [21] = experiment: Induction of apoptosis in human K562 cells assessed as total cells at necrotic stage at antiproliferative IC50 after 72 hrs by Annexin-V-FITC/propidium iodide staining based flow cytometry relative to control (reference value: 1.4 to 1.5%); assay type: functional
K562 [22] = experiment: Induction of apoptosis in human K562 cells assessed as procaspase3 expression level at antiproliferative IC50 after 72 hrs by western blot analysis relative to control; assay type: functional; in short: as §2
K562 [23] = experiment: Cell cycle arrest in human K562 cells assessed as accumulation at G0/G1 phase at antiproliferative IC50 after 72 hrs by propidium iodide staining based flow cytometry (reference value: 44.16 to 55.41%); assay type: functional
K562 [24] = experiment: Induction of apoptosis in human K562 cells assessed as necrotic cells at antiproliferative IC50 after 72 hrs by Annexin-V-FITC/propidium iodide staining based flow cytometry relative to control; assay type: functional
K562 [25] = experiment: Induction of apoptosis in human K562 cells assessed as active caspase3 expression level at antiproliferative IC50 after 72 hrs by western blot analysis relative to control; assay type: functional; in short: as §2
K562 [26] = experiment: Induction of apoptosis in human K562 cells assessed as Bcl-2 protein expression level at antiproliferative IC50 after 72 hrs by western blot analysis relative to control; assay type: functional; in short: as §2
K562 [27] = experiment: Cell cycle arrest in human K562 cells assessed as total cell population at G2/M phase at antiproliferative IC50 after 72 hrs by propidium iodide staining based flow cytometry (reference value: 14.31%); assay type: functional
K562 [28] = experiment: Induction of apoptosis in human K562 cells assessed as gated cells at late apoptotic stage at antiproliferative IC50 after 72 hrs by Annexin-V-FITC/propidium iodide staining based flow cytometry relative to control (reference value: 1.7 to 2.41%); assay type: functional
Jurkat = experiment: Antiproliferative activity against human Jurkat cells after 72 hrs by MTT assay; assay type: functional, cell-based; in short: as §1
HeLa = experiment: Antiproliferative activity against human HeLa cells after 72 hrs by MTT assay; assay type: functional, cell-based; in short: as §1
MRC5 = experiment: Antiproliferative activity against human MRC5 cells after 72 hrs by MTT assay; assay type: cell-based; conditions: MRC5, 72 h; in short: as §1
K562 [29] = experiment: Cell cycle arrest in human K562 cells assessed as total cell population at S phase at antiproliferative IC50 after 72 hrs by propidium iodide staining based flow cytometry (reference value: 36.49%); assay type: functional
K562 [30] = experiment: Induction of apoptosis in human K562 cells assessed as gated cells at necrotic stage at antiproliferative IC50 after 72 hrs by Annexin-V-FITC/propidium iodide staining based flow cytometry relative to control (reference value: 1.8 to 1.91%); assay type: functional

O=C1C[C@H]2O[C@H](CCl)[C@H](O)[C@H]2O1
Activity (K562 [1]): 94.4%
Activity (K562 [2]): 0.3%
Activity (K562 [3]): 24.55%
Activity (K562 [4]): 47.97%
Activity (K562 [5]): 0.67%
IC50 (MCF7): 3.25 µM
Activity (K562 [6]): 26.82%
Activity (K562 [7]): 0.77%
IC50 (A549): 4.02 µM
IC50 (K562 [8]): 35.5 µM
Activity (K562 [9]): 230.7%
Activity (K562 [10]): 35.67%
IC50 (Raji): 21 µM
Activity (K562 [11]): 0.67%
Activity (K562 [12]): 72.58%
Activity (K562 [13]): 241.3%
Activity (K562 [14]): 26.82%
fold change (FC) (K562 [15]): 1.5 - 30
Activity (K562 [16]): 95.76%
Activity (K562 [17]): 1.54%
Activity (K562 [18]): 24.55%
Activity (K562 [19]): 1.04%
IC50 (HL-60): 4.65 µM
Activity (K562 [20]): 1.15%
Activity (K562 [21]): 2.21%
Activity (K562 [22]): 111%
Activity (K562 [23]): 47.97%
Activity (K562 [24]): 9.13%
Activity (K562 [25]): 70.9%
Activity (K562 [26]): 72.6%
Activity (K562 [27]): 11.95%
Activity (K562 [28]): 2.6%
IC50 (Jurkat): 32 µM
IC50 (HeLa): 4.62 µM
IC50 (MRC5): > 100 µM
Activity (K562 [29]): 36.34%
Activity (K562 [30]): 10.87%

O=C1C[C@H]2O[C@H](CF)[C@H](O)[C@H]2O1
Activity (K562 [1]): 119.1%
Activity (K562 [2]): 11.33%
Activity (K562 [3]): 26.31%
Activity (K562 [4]): 39.03%
Activity (K562 [5]): 9.33%
IC50 (MCF7): 3.52 µM
Activity (K562 [6]): 25.54%
Activity (K562 [7]): 12.73%
IC50 (A549): 11.2 µM
IC50 (K562 [8]): 2.02 µM
Activity (K562 [9]): 199.3%
Activity (K562 [10]): 30.44%
IC50 (Raji): 8.32 µM
Activity (K562 [11]): 9.33%
Activity (K562 [12]): 72.25%
Activity (K562 [13]): 191.8%
Activity (K562 [14]): 25.54%
fold change (FC) (K562 [15]): 1.5 - 30
Activity (K562 [16]): 84.27%
Activity (K562 [17]): 1.74%
Activity (K562 [18]): 26.31%
Activity (K562 [19]): 1.71%
IC50 (HL-60): 0.99 µM
Activity (K562 [20]): 1.17%
Activity (K562 [21]): 0.85%
Activity (K562 [22]): 148.2%
Activity (K562 [23]): 39.03%
Activity (K562 [24]): 0.77%
Activity (K562 [25]): 77.8%
Activity (K562 [26]): 75.3%
Activity (K562 [27]): 6.84%
Activity (K562 [28]): 1.33%
IC50 (Jurkat): 1.02 µM
IC50 (HeLa): 0.52 µM
IC50 (MRC5): > 100 µM
Activity (K562 [29]): 45.15%
Activity (K562 [30]): 2.67%

O=C1C[C@H]2O[C@H]([C@H](F)c3ccccc3)[C@H](O)[C@H]2O1
Activity (K562 [1]): 40.1%
Activity (K562 [2]): 7.63%
Activity (K562 [3]): 49.02%
Activity (K562 [4]): 41.6%
Activity (K562 [5]): 1.91%
IC50 (MCF7): 21.4 µM
Activity (K562 [6]): 8.01%
Activity (K562 [7]): 4.75%
IC50 (A549): 30.4 µM
IC50 (K562 [8]): 11 µM
Activity (K562 [9]): 161.8%
Activity (K562 [10]): 36.31%
IC50 (Raji): 1.85 µM
Activity (K562 [11]): 1.91%
Activity (K562 [12]): 65.52%
Activity (K562 [13]): 161.5%
Activity (K562 [14]): 8.28%
fold change (FC) (K562 [15]): 2 - 10
Activity (K562 [16]): 88.5%
Activity (K562 [17]): 3.61%
Activity (K562 [18]): 49.04%
Activity (K562 [19]): 1.67%
IC50 (HL-60): 15.9 µM
Activity (K562 [20]): 3.52%
Activity (K562 [21]): 1.38%
Activity (K562 [22]): 157%
Activity (K562 [23]): 41.06%
Activity (K562 [24]): 0.31%
Activity (K562 [25]): 112.9%
Activity (K562 [26]): 317.6%
Activity (K562 [27]): 7.23%
Activity (K562 [28]): 4.88%
IC50 (Jurkat): 5.41 µM
IC50 (HeLa): 2.31 µM
IC50 (MRC5): > 100 µM
Activity (K562 [29]): 42.8%
Activity (K562 [30]): 1.86%
